Assay results of several laboratories.
Compare with care: the assays were run in different laboratories.
Target: Histamine H3 receptor (HRH3, Homo sapiens, UniProt Q9Y5N1)

With `O=C(Nc1cccnn1)N1CCN([C@@H]2CCOc3cc(C(F)(F)F)ccc32)CC1` the inhibition was 11% (cell-free assay; 20 µM).
The inhibition of `Cc1c(N2CCNCC2)nc2ccc(Br)cc2c1C(=O)NC[C@H](CCC(=O)O)c1ccccc1Cl` is reported as 16.9% (ligand displacement; 10 µM).
For `C[C@H](C(=O)N[C@H]1COc2ccccc2[C@@H]1S(C)(=O)=O)c1ccc(F)cc1`, the inhibition was 1% (cell-free assay; 10 µM).
For `COCc1c(-c2cc3cc(C)cc(OC)c3s2)c2c(N)ncnn2c1CN1CCNC(=O)C1`, the inhibition was -8% (ligand displacement, radioligand; 10 µM).
With `CN(CCN1CCC(OC(=O)Nc2ccccc2-c2ccccc2)CC1)C(=O)c1ccc(CN2CCC(C(N)=O)CC2)cc1` the inhibition was 72% (ligand displacement, radioligand; 1 µM).
`CC(C)N1CCC[C@H]1CNC(=O)c1cn(C2CCCC2)c(=O)c2c1c1ccccc1n2C` gave an inhibition of 26% (ligand displacement, radioligand; 10 µM).
With `c1ccc(C(NCCNC(c2ccccc2)c2ccccc2)c2ccccc2)cc1` the inhibition was 1% (cell-free assay; 10 µM).
The inhibition of `N#CC1(c2ccccn2)CCN(Cc2cc(C(=O)O)c(=O)n3ccccc23)CC1` is reported as 4.08% (cell-free assay; 10 µM).
